Rows were chosen to be rich in hits. Some 1.9% of all compounds tested hit in one or more screens of this group.
CCR6 antagonist: antagonists of human CCR6 receptor. P51684. CHO-K1 CCR6 PathHunter beta-arrestin, luminescence, CCL20-stimulated. inhibition, % at 20 µM. hit rate 0.49% among 340,000;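 active means compounds whose inhibition of the agonist-driven luminescence signal at 20 µM reaches about 50%, limit read from the data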;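 further: cells stimulated with CCL20 at 14 nM final; plate controls were DMSO with CCL20 for no effect and DMSO without agonist for full effect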
APJ antag: APJ receptor antagonism; hit rate 0.32% among 330,000; CHO-K1 APJ beta-arrestin complementation, luminescence; inhibition, % at 20 µM; P35414;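 active means inhibition above about 40% at 20 µM, limit read from the data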;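 further: cells challenged with 10 nM apelin-13 agonist together with compound; plate controls were apelin-13 plus DMSO wells for no effect and DMSO wells lacking apelin-13 for full effect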
EBI2 block: EBI2 (human) antagonism; P32249; EBI2 beta-arrestin recruitment, luminescence, 7a,25-OHC stimulated; inhibition, % at 5 µM; hit rate 0.81% among 360,000; in the data active means inhibition above about 38%;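 further: enzyme fragment complementation signal reports receptor beta-arrestin coupling in cells; 0% = agonist plus DMSO wells and 100% = wells without agonist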
TAG inh: inhibitors of triacylglycerol accumulation; H9c2 cells, Nile Red lipid (TAG) fluorescence; cells loaded with 200 µM oleic acid; inhibition, % at 12.5 µM; hit rate 0.66% among 230,000;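 active means pattern-corrected inhibition of lipid staining of at least 50% with the nuclear-stain viability signal not falling by more than 50%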;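 further: 0% = DMSO wells and 100% = triacsin C control wells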
APJ agonist: APJ receptor agonism | activation, % at 20 µM | P35414 | CHO-K1 APJ PathHunter beta-arrestin, luminescence; 0% DMSO wells, 100% apelin | hit rate 0.11% among 330,000;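 active means activation more than six SD over the plate average, tested at 20 µM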;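 further: 0% = DMSO alone and 100% = apelin-13 at 10 nM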
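Test system: CHO-K1 APJ beta-arrestin complementation cell line | Compound: Single test compound dose, 20 µM final, 1% DMSO | Incubation: Compound 90 min 25 °C, reagent 1 h | Measured by: beta-gal luminescence | Read-out basis: APJ–arrestin association signal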
CXCR6 block: blocks human CXCR6 beta-arrestin recruitment; O00574; CHO-K1 PathHunter CXCR6 beta-arrestin, luminescence; inhibition, % at 20 µM; hit rate 0.36% among 360,000; AID 602244; in the data active means inhibition above about 34%, passing the limit was not always enough;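 further: antagonist mode with CXCL16 agonist at 10 nM final; 0% = 10 nM CXCL16 with DMSO and 100% = unstimulated wells without agonist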
Target sequence (O00574 whole entry, looked up): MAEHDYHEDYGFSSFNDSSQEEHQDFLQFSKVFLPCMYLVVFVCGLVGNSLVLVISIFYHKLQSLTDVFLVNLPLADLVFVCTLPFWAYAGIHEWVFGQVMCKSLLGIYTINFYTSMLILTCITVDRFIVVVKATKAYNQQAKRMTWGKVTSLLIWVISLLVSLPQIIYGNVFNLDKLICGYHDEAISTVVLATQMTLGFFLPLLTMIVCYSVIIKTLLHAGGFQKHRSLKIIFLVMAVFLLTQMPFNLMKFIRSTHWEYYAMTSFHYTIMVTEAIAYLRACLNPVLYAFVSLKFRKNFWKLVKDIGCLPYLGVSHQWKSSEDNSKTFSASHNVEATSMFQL
EBI2 conf: confirmation of human EBI2 receptor antagonists | EBI2 beta-arrestin luminescence, 7a,25-OHC antagonism | shares compounds with EBI2 block | hit rate 29% among 2,400 | inhibition, % at 5 µM | AID 651997;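 active means inhibition of at least 50%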
EBI2 ag: EBI2 agonism counter-screen. 2,400 tested, under 10 active. activation, % at 5 µM. EBI2-expressing cells, agonist mode, luminescence, 60 min; 0% vehicle, 100% 7α,25-dihydroxycholesterol control. shares compounds with EBI2 block;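 active means activation of at least 50%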
bGal cs: beta-galactosidase inhibition counter-screen; shares compounds with EBI2 block; purified beta-galactosidase, luminescent Galacton Star, 15 min; inhibition, % at 5 µM; hit rate 1% among 2,400; AID 652176;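 active means replicate-average signal at least 3 plate SD below neutral wells, shown as high inhibition, flagging enzyme-inhibiting false positives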;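 further: 0% = DMSO wells with enzyme and 100% = wells lacking enzyme; higher means stronger loss of beta-gal luminescence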
* = called active by the depositor; · = not tested or not shown.

SMILES	CCR6 antagonist	APJ antag	EBI2 block	TAG inh	APJ agonist	CXCR6 block	EBI2 conf	EBI2 ag	bGal cs
CN1CCN(C(=O)c2ccc(-n3cccc3)cc2)CC1	-17	8	34*	·	1	0	23	0	-16
CCOC(=O)c1cocc1C(=O)O	-10	·	-8	1	·	-5	·	·	·
Fc1ccc(Nc2nc(N3CCOCC3)nc(N3CCOCC3)n2)cc1	4	5	-7	·	-3	-3	·	·	·
CCOC(=O)c1ccc(-n2cnc(-c3ccc([N+](=O)[O-])cc3)c2)cc1	·	·	50*	·	·	-4	20	0	7
O=C(NCCc1ccccc1)C1CCC(Cn2c(=O)c3ccccc3n(Cc3cccc(Cl)c3)c2=O)CC1 (centres undefined)	11	5	24	11	-4	16	·	·	·
COc1ccc(CCN2C(=O)C(Oc3ccccc3C)C2c2ccc3c(c2)OCO3)cc1OC (centres undefined)	5	7	18	8	-3	3	·	·	·
O=C(CCCc1cccs1)NCCc1c[nH]c2ccccc12	18	-1	46*	·	1	3	20	3	2
CC(C)C[C@@H](CN1CCC[C@@H]1CN1C(=S)NC[C@@H]1Cc1ccc(O)cc1)N1C[C@H](Cc2ccc(O)cc2)N(CC2CCCCCC2)C1=S	·	·	85*	·	·	-6	47	0	-15
CCOC(=O)/C(=N/Nc1ccccc1)c1csc(Nc2ccccc2)n1	21	15	-3	·	0	-4	·	·	·
O=C(c1cccc(Cl)c1)C1CCCN(C(=O)c2ccc3c(c2)OCO3)C1 (centres undefined)	11	10	1	·	-3	6	·	·	·
Cc1cc(C)c(S(=O)(=O)N(C2=NCCS2)S(=O)(=O)c2c(C)cc(C)cc2C)c(C)c1	15	6	56*	21	-2	-1	18	0	-4
Cc1ccc(C2=CC(=O)C[C@H](c3ccc(F)cc3)C2)cc1	26	9	70*	-6	-3	12	36	2	6
Nc1ncnc2c1ncn2[C@@H]1O[C@H](C(=O)Nc2ccc(Oc3ccccc3)nc2)[C@@H](O)[C@H]1O	·	·	-6	·	·	-1	·	·	·
CN1/C(=C\C(=O)C[n+]2ccc3ccccc3c2)C(C)(C)c2ccccc21	4	-35	-6	·	0	-1	·	·	·
CCOC(=O)Nc1ccc(C(=O)/C=C/c2ccccc2)cc1	21	5	63*	-3	-4	-3	32	1	9
COc1ccc(C(CCN2CCCCC2)c2c(OC)cc(OC)c3c(-c4ccccc4)cc(=O)oc23)cc1 (centres undefined)	14	21	0	44	12	8	·	·	·
CC(C)(C)c1ccc(C(=O)NCc2ccc(Cl)cc2)cc1	5	-4	53*	·	-1	2	34	1	6
CC1(c2nnc(-c3ccccc3)o2)CC(c2ccccc2)=NO1 (centres undefined)	11	-5	-10	-19	-6	8	·	·	·
Cc1ccc(NC(=O)CN(C)C(=O)CSc2nccn2C)cc1	7	2	-3	7	-5	-2	·	·	·
CC1(c2nnc(-c3ccc(F)cc3)o2)CC(c2c(Cl)cccc2Cl)=NO1 (centres undefined)	12	13	50*	-8	-4	0	49	0	4
CC(C)N(C(=O)COC(=O)c1ccccc1C(=O)c1ccc(Cl)c([N+](=O)[O-])c1)C(C)C	27	6	46*	20	-2	20	38	0	8
CCOC(=O)c1c(NC(=O)C2=C(C)NC(=S)NC2c2ccc(F)cc2F)sc(C)c1C (centres undefined)	-4	-6	86*	·	-3	7	45	-1	7
CCC1=C(c2ccc(OC)cc2)CCC(C(=O)O)C1C (centres undefined)	0	·	-2	1	·	-1	·	·	·
O=C(Cn1cccc1C(=O)c1ccccc1)NCCc1ccc(Cl)cc1	11	19	49*	·	-4	0	16	1	5
O=C1c2cccc3c([N+](=O)[O-])ccc(c23)C(=O)N1CCc1ccccn1	-8	-68	75*	31	1	-10	41	0	8
SMILES	CCR6 antagonist	APJ antag	EBI2 block	TAG inh	APJ agonist	CXCR6 block	EBI2 conf	EBI2 ag	bGal cs
COc1cccc(/C=C/C(=O)c2ccc(NS(=O)(=O)c3ccc(C)cc3)cc2)c1	23	16	62*	·	-3	16	45	0	6
COc1ccc(-c2csc(NC(=S)NC(=O)c3ccco3)n2)cc1Br	15	10	5	·	-1	12	·	·	·
Cc1ccc(S(=O)(=O)N2CCN(C(=O)COC(=O)/C=C/c3cccc([N+](=O)[O-])c3)CC2)c(C)c1	3	·	0	20	·	-8	·	·	·
COc1cccc(NC(=O)Cn2c3ccc(F)cc3c3nc4n(c(=O)c32)CCCS4)c1	1	-8	92*	·	1	10	72*	1	7
OCCCn1c(C(CO)Nc2nc(-c3ccc(Cl)cc3)cs2)nc2ccccc21 (centres undefined)	-7	-11	-1	-15	-1	1	·	·	·
CC1=C/C(=N\NC(=S)Nc2cccnc2)CC(C)(C)C1	46	·	39*	53*	·	11	78*	-2	-9
Cc1ccc(NC(=O)c2ccc(CSc3ccccn3)cc2)c(O)c1	-4	-13	10	-5	3	-15	·	·	·
COc1ccc(-c2cc(-c3ccc(Br)cc3)nc3ncnn23)cc1OC	9	6	60*	-1	0	2	17	1	8
Cc1ccc(OCCOC(=O)C2CCN(S(=O)(=O)c3ccc(C)c(C)c3)CC2)cc1	2	11	56*	-11	-2	-1	26	0	7
COc1ccc(OCC(O)CNc2ccc(Br)cc2)cc1 (centres undefined)	-3	0	76*	·	0	-1	52*	0	-9
Cc1cc(OCC(=O)N(C)Cc2ccccc2)ccc1Cl	20	2	83*	·	-2	3	72*	1	6
NC(c1csc(Nc2ccc(C(=O)NCCO)cc2)n1)C1CCCCC1 (centres undefined)	·	·	-1	3	·	5	·	·	·
Cc1ccc(CNC(=O)c2cc3c(s2)CN(Cc2ccccc2)C3)cc1	10	6	66*	-8	-5	2	35	1	6
CN(C(=O)C1CCC(=O)N(Cc2ccccc2F)C1)C1CCOCC1 (centres undefined)	-17	4	2	2	2	3	·	·	·

Source: PubChem BioAssay (Sanford-Burnham Center for Chemical Genomics)
